Measured values published in ChEMBL document CHEMBL5247578, “Effective synthesis of benzimidazoles-imidazo[1,2-a]pyrazine conjugates: A comparative study of mono-and bis-benzimidazoles for antitumor activity” (Eur J Med Chem, 2019).

How the values were obtained:
NCI-H23 = assay: Antiproliferative activity against human NCI-H23 cells assessed as cell growth inhibition at 10 uM incubated for 48 hrs by sulforhodamine B assay relative to control; type: functional
How it was run: (§1)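 NCI-60 single-dose screen at 10^-5 M. Cells grown in RPMI 1640 with 5% FBS and 2 mM L-glutamine, plated at 5,000–40,000 cells/well, and preincubated 24 h. Drug (DMSO stock) added and incubated 48 h at 37 °C, 5% CO2. Adherent cells fixed with cold TCA, stained with 0.4% SRB in 1% acetic acid, dye solubilized in 10 mM trizma base, A515 read. Percent growth taken against time-zero and untreated control.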

SW-620 = assay: Antiproliferative activity against human SW620 cells assessed as cell growth inhibition at 10 uM incubated for 48 hrs by sulforhodamine B assay relative to control; type: functional; how it was run: as §1
MDA-MB-435 = assay: Antiproliferative activity against human MDA-MB-435 cells assessed as cell growth inhibition at 10 uM incubated for 48 hrs by sulforhodamine B assay relative to control; type: functional; how it was run: as §1
SF-539 = assay: Antiproliferative activity against human SF-539 cells assessed as cell growth inhibition at 10 uM incubated for 48 hrs by sulforhodamine B assay relative to control; type: functional; how it was run: as §1
HCT-15 = assay: Antiproliferative activity against human HCT-15 cells assessed as cell growth inhibition at 10 uM incubated for 48 hrs by sulforhodamine B assay relative to control; type: functional
How it was run: (§2)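 NCI-60 one-dose prescreen at 10^-5 M. Cells grown in RPMI 1640 with 5% FBS and 2 mM glutamine, preincubated 24 h, then exposed 48 h at 37 °C. Adherent lines TCA-fixed, SRB-stained, A515 read. Growth percent relative to time-zero and control; negative values mean cell kill.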

NCI-H226 = assay: Antiproliferative activity against human NCI-H226 cells assessed as cell growth inhibition at 10 uM incubated for 48 hrs by sulforhodamine B assay relative to control; type: functional; how it was run: as §1
A498 = assay: Antiproliferative activity against human A498 cells assessed as cell growth inhibition at 10 uM incubated for 48 hrs by sulforhodamine B assay relative to control; type: functional
How it was run: (§3)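 Single-dose NCI-60 prescreen at 10^-5 M. Cells in RPMI 1640 with 5% FBS and 2 mM L-glutamine, seeded 5,000–40,000 cells/well with 24 h preincubation, then drug exposure for 48 h at 37 °C under 5% CO2. Growth read by SRB staining of TCA-fixed cells at 515 nm against time-zero and untreated controls. Negative growth values denote cell kill.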

SK-MEL-2 = assay: Antiproliferative activity against human SK-MEL-2 cells assessed as cell growth inhibition at 10 uM incubated for 48 hrs by sulforhodamine B assay relative to control; type: functional; how it was run: as §1
KM12 = assay: Antiproliferative activity against human KM12 cells assessed as cell growth inhibition at 10 uM incubated for 48 hrs by sulforhodamine B assay relative to control; type: functional; how it was run: as §1
SN12C = assay: Antiproliferative activity against human SN12C cells assessed as cell growth inhibition at 10 uM incubated for 48 hrs by sulforhodamine B assay relative to control; type: functional; how it was run: as §1
NCI-H322M = assay: Antiproliferative activity against human NCI-H322M cells assessed as cell growth inhibition at 10 uM incubated for 48 hrs by sulforhodamine B assay relative to control; type: functional; how it was run: as §1
RXF 393 = assay: Antiproliferative activity against human RXF 393 cells assessed as cell growth inhibition at 10 uM incubated for 48 hrs by sulforhodamine B assay relative to control; type: functional; how it was run: as §1
NCI/ADR-RES = assay: Antiproliferative activity against human NCI/ADR-RES cells assessed as cell growth inhibition at 10 uM incubated for 48 hrs by sulforhodamine B assay relative to control; type: functional; how it was run: as §1
HCT-116 = assay: Antiproliferative activity against human HCT-116 cells assessed as cell growth inhibition at 10 uM incubated for 48 hrs by sulforhodamine B assay relative to control; type: functional; how it was run: as §2
UO-31 = assay: Antiproliferative activity against human UO-31 cells assessed as cell growth inhibition at 10 uM incubated for 48 hrs by sulforhodamine B assay relative to control; type: functional; how it was run: as §1
HOP-92 = assay: Antiproliferative activity against human HOP-92 cells assessed as cell growth inhibition at 10 uM incubated for 48 hrs by sulforhodamine B assay relative to control; type: functional; how it was run: as §2
NCI-H460 = assay: Antiproliferative activity against human NCI-H460 cells assessed as cell growth inhibition at 10 uM incubated for 48 hrs by sulforhodamine B assay relative to control; type: functional; how it was run: as §1
786-0 = assay: Antiproliferative activity against human 786-0 cells assessed as cell growth inhibition at 10 uM incubated for 48 hrs by sulforhodamine B assay relative to control; type: functional; how it was run: as §3
MCF7 = assay: Antiproliferative activity against human MCF7 cells assessed as cell growth inhibition at 10 uM incubated for 48 hrs by sulforhodamine B assay relative to control; type: functional; how it was run: as §1
PC-3 = assay: Antiproliferative activity against human PC-3 cells assessed as cell growth inhibition at 10 uM incubated for 48 hrs by sulforhodamine B assay relative to control; type: functional; how it was run: as §1
CCRF-CEM = assay: Antiproliferative activity against human CCRF-CEM cells assessed as cell growth inhibition at 10 uM incubated for 48 hrs by sulforhodamine B assay relative to control; type: functional; how it was run: as §3
OVCAR-8 = assay: Antiproliferative activity against human OVCAR-8 cells assessed as cell growth inhibition at 10 uM incubated for 48 hrs by sulforhodamine B assay relative to control; type: functional; how it was run: as §1
RPMI-8226 = assay: Antiproliferative activity against human RPMI-8226 cells assessed as cell growth inhibition at 10 uM incubated for 48 hrs by sulforhodamine B assay relative to control; type: functional; how it was run: as §1
[1] = n-Octanol/phosphate buffer partition coefficient, logP of the compound at pH 7.4 incubated for 85 mins by shake-flask method; type: physicochemical
How it was run: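 Octanol–water partition by shake-flask: n-octanol with 0.15 M phosphate buffer pH 7.4 at 10:1 volumes. Buffer-phase absorbance read before mixing, then shaken 50 min and centrifuged at 2500 rpm for 35 min. Buffer absorbance read again; P = (Ai−Af)/Af × Vw/Vo.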

SNB-75 = assay: Antiproliferative activity against human SNB-75 cells assessed as cell growth inhibition at 10 uM incubated for 48 hrs by sulforhodamine B assay relative to control; type: functional; how it was run: as §1
A549 = assay: Antiproliferative activity against human A549 cells assessed as cell growth inhibition at 10 uM incubated for 48 hrs by sulforhodamine B assay relative to control; type: functional; how it was run: as §3
HT-29 = assay: Antiproliferative activity against human HT-29 cells assessed as cell growth inhibition at 10 uM incubated for 48 hrs by sulforhodamine B assay relative to control; type: functional; how it was run: as §1
OVCAR-5 = assay: Antiproliferative activity against human OVCAR-5 cells assessed as cell growth inhibition at 10 uM incubated for 48 hrs by sulforhodamine B assay relative to control; type: functional; how it was run: as §1
NCI-H522 = assay: Antiproliferative activity against human NCI-H522 cells assessed as cell growth inhibition at 10 uM incubated for 48 hrs by sulforhodamine B assay relative to control; type: functional; how it was run: as §1
M14 = assay: Antiproliferative activity against human M14 cells assessed as cell growth inhibition at 10 uM incubated for 48 hrs by sulforhodamine B assay relative to control; type: functional; how it was run: as §1
LOX IMVI = assay: Antiproliferative activity against human LOX IMVI cells assessed as cell growth inhibition at 10 uM incubated for 48 hrs by sulforhodamine B assay relative to control; type: functional; how it was run: as §1

Row | SMILES | inhibition at 10 µM (NCI-H23) | inhibition at 10 µM (SW-620) | inhibition at 10 µM (MDA-MB-435) | inhibition at 10 µM (SF-539) | inhibition at 10 µM (HCT-15) | inhibition at 10 µM (NCI-H226) | inhibition at 10 µM (A498) | inhibition at 10 µM (SK-MEL-2) | inhibition at 10 µM (KM12) | inhibition at 10 µM (SN12C) | inhibition at 10 µM (NCI-H322M) | inhibition at 10 µM (RXF 393) | inhibition at 10 µM (NCI/ADR-RES) | inhibition at 10 µM (HCT-116) | inhibition at 10 µM (UO-31) | inhibition at 10 µM (NCI-H460) | inhibition at 10 µM (786-0) | inhibition at 10 µM (MCF7) | inhibition at 10 µM (PC-3) | inhibition at 10 µM (CCRF-CEM) | also measured
1 | c1ccc(-c2cn3ccnc3c(-c3ccc4ncn(C5CCCCC5)c4c3)n2)cc1 | 45.3% | 9.15% | 28.7% | 27.8% | 51.6% | 33.9% | 26.1% | 16.5% | 49% | 28.8% | 5.25% | 45% | 50.5% | 59.5% | 55.1% | 37.8% | 36.8% | 38% | 92% | 81.2% | inhibition at 10 µM (HOP-92): 53.7%; inhibition at 10 µM (OVCAR-8): 63.9%; inhibition at 10 µM (RPMI-8226): 85.7%; logD at 1.417 h [1]: 1.74; inhibition at 10 µM (SNB-75): 44.4%; inhibition at 10 µM (A549): 33.3%; inhibition at 10 µM (HT-29): 48.3%; inhibition at 10 µM (OVCAR-5): 7.87%; inhibition at 10 µM (NCI-H522): 58.1%; inhibition at 10 µM (M14): 38.2%; inhibition at 10 µM (LOX IMVI): 39.6%
2 | c1ccc(Cn2cnc3ccc(-c4nc(-c5ccc6c(c5)ncn6C5CCCCC5)cn5ccnc45)cc32)cc1 | -22.8% | 97.8% | -6.16% | -77.6% | -9.03% | -63.1% | -71.8% | -36.7% | -39.4% | -35.4% | 84% | -76.9% | 99.5% | -75.8% | -51.4% | -20.3% | -19.4% | 98% | -39.5% | 94.4% | inhibition at 10 µM (HOP-92): -83.6%; inhibition at 10 µM (OVCAR-8): 97.5%; inhibition at 10 µM (RPMI-8226): -41.2%; logD at 1.417 h [1]: 1.61; inhibition at 10 µM (SNB-75): -67.4%; inhibition at 10 µM (A549): -5.05%; inhibition at 10 µM (HT-29): -48.7%; inhibition at 10 µM (OVCAR-5): -29%; inhibition at 10 µM (NCI-H522): -35.2%; inhibition at 10 µM (M14): -4.44%; inhibition at 10 µM (LOX IMVI): -87%
3 | c1cn2cc(-c3ccc4ncn(C5CCCCC5)c4c3)nc(-c3ccc4ncn(C5CCCCC5)c4c3)c2n1 | 28.2% | 35.6% | 60.2% | 16.7% | 57.1% | 46.7% | 26.2% | 31.7% | 63.5% | 42.7% | 39.1% | 16.8% | 48.8% | 80.2% | 68.8% | 53% | 34.3% | 45% | 64.2% | 78.5% | inhibition at 10 µM (OVCAR-8): 59.5%; inhibition at 10 µM (RPMI-8226): 89.1%; logD at 1.417 h [1]: 1.19; inhibition at 10 µM (SNB-75): 25.4%; inhibition at 10 µM (A549): 57.6%; inhibition at 10 µM (HT-29): 71.9%; inhibition at 10 µM (OVCAR-5): 7.18%; inhibition at 10 µM (NCI-H522): 49.4%; inhibition at 10 µM (M14): 40.6%; inhibition at 10 µM (LOX IMVI): 67%
